Results as given in PubChem BioAssay AID638 (SRMLSC, 2007).
The whole screen tested about 1,300 compounds, of which about 65 (5%) were called active. Only a sample is shown. Entries with a potency or affinity are not part of this list. A number with no mark means an inactive call.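 The calls were made as follows: active = growth inhibition reaching a set limit at one or more tested doses; inactive = the rest.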

Assay: wild-type E. coli BW25113 antibacterial activity – OD615, dose response (AID 638)
Details: at 100 µM (top of the series) unless noted
How it was run: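 Assay system: E. coli BW25113 wild type. Doses: compound concentration series. Timing: 20 h compound exposure, 37 °C. Technique: OD615 absorbance. Medium: LB broth containing kanamycin at 50 µg/mL. Benchmarks: chloramphenicol at 30 µM final as inhibition control. Measure: IC50 from 4-parameter logistic, bounds fixed 0–100%.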

For `CCOC(=O)C1CCCN(c2ncnc3c2cnn3-c2ccc(Cl)cc2)C1` (stereo unspecified), which growth inhibition is on record?
Its growth inhibition is -11.7%.

For `Cc1nc2c(C(=O)NCc3ccc4c(c3)OCO4)c[nH]n2c(=O)c1Cc1ccccc1F`, which growth inhibition is on record?
Its growth inhibition is 0.77%.

For `COc1ccc(Cl)cc1N1CCN(CCNC(=O)Nc2ccccc2C)CC1`, which growth inhibition is on record?
Its growth inhibition is -2.62%.

Which growth inhibition does the source give for `COc1cc(NS(=O)(=O)c2ccc(Br)cc2)c(OC)cc1NC(=O)c1ccco1` here?
The growth inhibition was -12%.

Which growth inhibition does the source give for `CCn1cc(C(=O)O)c(=O)c2cc(OC)ccc21` here?
Its growth inhibition is 19.6%.

With `COc1ccc(CNC(=O)c2cc(-c3ccccc3OC)on2)cc1` as the compound, how does the growth inhibition read?
The growth inhibition was 10.6%.

With `O=C(NC1CCCC1)c1sc(=S)n2c1[nH]c(=O)c1ccccc12` as the compound, how does the growth inhibition read?
Its growth inhibition is -2.92%.

For `COc1cccc(N2CC(C(=O)Nc3ccc(C(=O)OC(C)C)cc3)CC2=O)c1` (stereo unspecified), which growth inhibition is on record?
Its growth inhibition is 5.31%.

For `CCOc1ccccc1N1CCN(C(=O)Nc2ccc(F)c(Cl)c2)CC1`, which growth inhibition is on record?
The growth inhibition was -9.1%.

With `COc1ccc(OC)c(S(=O)(=O)N2CCN(c3c(C)cccc3C)CC2)c1` as the compound, how does the growth inhibition read?
Its growth inhibition is -10%.

With `c1ccc(-c2nc(N3CCCCCC3)c3ccccc3n2)nc1` as the compound, how does the growth inhibition read?
The growth inhibition was 17.1% [at 50 µM].

For `O=S(=O)(Nc1nc2ccccc2nc1N1CCN(c2ccccn2)CC1)c1ccc(Cl)cc1`, which growth inhibition is on record?
The growth inhibition was -0.89%.

For `CCc1nc(N2CCCCC2)c2oc3ccccc3c2n1`, which growth inhibition is on record?
Its growth inhibition is -1.03%.

For `CCCCOc1ccc(S(=O)(=O)N2CCCCCC2)cc1`, which growth inhibition is on record?
The growth inhibition was 6.59%.

With `C=C(C)COc1ccc(-c2n[nH]c(C)c2-c2ccccc2)c(O)c1` as the compound, how does the growth inhibition read?
Its growth inhibition is 20.5% (active).

With `COc1ccc(C2c3sc(=O)[nH]c3SC3C4CCC(C4)C23)cc1` (stereo unspecified) as the compound, how does the growth inhibition read?
The growth inhibition was 0.8%.

For `O=C(COn1nnc2ccc(C(F)(F)F)cc21)Nc1nnc(-c2ccccc2)o1`, which growth inhibition is on record?
Its growth inhibition is -3.92%.

With `Cc1cc(-c2ccco2)c(C#N)c2nc3ccccc3n12` as the compound, how does the growth inhibition read?
Its growth inhibition is -4.65%.

With `Cn1c(=O)c2c(SCc3cccnc3)nc(CC(C)(C)C)nc2n(C)c1=O` as the compound, how does the growth inhibition read?
Its growth inhibition is 1.92%.

Which growth inhibition does the source give for `O=C(Nc1ccc(N2CCN(C(=O)c3ccco3)CC2)c(Cl)c1)c1cccs1` here?
Its growth inhibition is -1.45%.

Which growth inhibition does the source give for `Brc1cc(Br)c2ncnc(N3CCCCC3)c2c1` here?
The growth inhibition was 7.11%.

Which growth inhibition does the source give for `COc1cc(-c2nc(Cc3ccccc3Cl)no2)cc(OC)c1OC` here?
Its growth inhibition is 8.5%.

For `CCSc1nnc(NC(=O)CSc2nccn2-c2cccc(C)c2C)s1`, which growth inhibition is on record?
The growth inhibition was 2.99%.

For `N=c1c2c(-c3ccccc3)c(-c3ccccc3)n(Cc3ccco3)c2ncn1Cc1ccco1`, which growth inhibition is on record?
Its growth inhibition is 8.39%.

Which growth inhibition does the source give for `C=C(C)COc1ccc(-c2n[nH]c(C)c2-c2ccccc2OC)c(O)c1` here?
The growth inhibition was 8.4%.

Which growth inhibition does the source give for `COCc1cc(C)nc2sc3c(=O)oc(C)nc3c12` here?
Its growth inhibition is 10.4%.

Which growth inhibition does the source give for `O=C(Cn1c2c(c(-c3ccccc3)cc1=O)CCCC2)N1CCCCCC1` here?
The growth inhibition was 3.36%.

Which growth inhibition does the source give for `Cc1ccc(C)n1-n1cnc2sc(-c3ccccc3)cc2c1=O` here?
The growth inhibition was -14.3%.

With `Cc1cc2n(n1)C(c1ccc3c(c1)OCO3)Nc1c(C)cccc1-2` (stereo unspecified) as the compound, how does the growth inhibition read?
The growth inhibition was -5.6%.

Which growth inhibition does the source give for `O=C(C1CC1)N1CCc2cc(S(=O)(=O)NCCC3=CCCCC3)ccc21` here?
The growth inhibition was 9.41%.

For `CCCCOC(=O)Nc1ccc(C(=O)OCCC)cc1`, which growth inhibition is on record?
Its growth inhibition is 6.71%.

For `CC(C)(C)N1C(=O)Cc2c1nc(N)c1c(N)nc(N3CCCCC3CO)c(C#N)c21` (stereo unspecified), which growth inhibition is on record?
The growth inhibition was -2.72%.

With `Cc1ccccc1CSc1nc2n(n1)C(c1cccs1)C1=C(CCCC1=O)N2` (stereo unspecified) as the compound, how does the growth inhibition read?
Its growth inhibition is -14.8%.

For `O=C(CS(=O)(=O)c1ccccc1)Nc1nc(-c2ccccc2)cs1`, which growth inhibition is on record?
The growth inhibition was 7.34%.

Which growth inhibition does the source give for `COC(=O)c1ccc(NC(=O)CN2CCN(c3cccc(Cl)c3)CC2)cc1` here?
The growth inhibition was -2.21%.

For `CCN(CC)c1ccc(C(=O)Nc2cccc(F)c2)cc1`, which growth inhibition is on record?
Its growth inhibition is 0.51%.

Which growth inhibition does the source give for `CCCCCc1cc(O)c2c(C)cc(=O)oc2c1` here?
Its growth inhibition is 7.24%.

With `Cc1cccc(N2C(N)=C(C#N)C(C#N)(C#N)C2c2ccccc2)c1` (stereo unspecified) as the compound, how does the growth inhibition read?
The growth inhibition was -0.76%.

With `COc1ccccc1-c1cc(C(=O)NCc2ccc(F)cc2)no1` as the compound, how does the growth inhibition read?
The growth inhibition was -0.01%.

With `Cc1ccc(-c2csc3ncnc(Sc4nnc(CN5CCCCCC5=O)o4)c23)cc1` as the compound, how does the growth inhibition read?
The growth inhibition was 5.4%.

Which growth inhibition does the source give for `O=C1OC(c2ccc(O)cc2)(c2ccc(O)cc2)c2ccccc21` here?
Its growth inhibition is 24.6% (active).

For `c1csc(-c2noc(COc3ccc4c(c3)CCCC4)n2)c1`, which growth inhibition is on record?
The growth inhibition was 14.2%.

With `CCCc1nc(SCC(=O)N2CCC(Cc3ccccc3)CC2)c2c(=O)n(C)c(=O)n(C)c2n1` as the compound, how does the growth inhibition read?
The growth inhibition was -7.24%.

With `CC(C)COC(=O)NCCOC(=O)Nc1cccc(Cl)c1` as the compound, how does the growth inhibition read?
The growth inhibition was 18.9%.

For `N=c1n(CCN2CCOCC2)c2ccccc2n1CC(=O)c1ccc(Cl)c(Cl)c1`, which growth inhibition is on record?
The growth inhibition was -3.82%.

With `c1ccc(N2CCN(c3ncnc4c3oc3ccccc34)CC2)cc1` as the compound, how does the growth inhibition read?
Its growth inhibition is -9.68%.
